Inhibition of growth data for five molecules are collected here from ChEMBL document CHEMBL2375304, “Synthesis and anticancer activity of novel 2-pyridyl hexahyrocyclooctathieno[2,3-d]pyrimidine derivatives” (2013).

Common to all, as to format: functional
One test relates to M14. Description: Growth inhibition of human M14 cells at 10^-5 M after 48 hrs by Sulforhodamine B assay relative to control. Particulars: M14, 48 h, read-out: GI. An outline of the steps: (§1)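 Single-dose screen at 10⁻⁵ M. Cells are preincubated 24 h at 37 °C in 5% CO2, then exposed to the compound, diluted from a DMSO stock into medium with gentamicin, for 48 h. Adherent cells are fixed with cold TCA (final 10%) and suspension cells with TCA (final 16%). Cells are stained with 0.4% SRB in 1% acetic acid and bound dye is read at 515 nm. Percent growth inhibition is taken against control wells and time-zero plates.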
(In general: In SRB staining, fixed cells bind dye roughly in proportion to their protein.)

The next test deals with NCI-H322M. Description: Growth inhibition of human NCI-H322M cells at 10^-5 M after 48 hrs by Sulforhodamine B assay relative to control. The note with it: read-out: GI. An outline of the steps: (§2)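 Single-dose primary screen at 10⁻⁵ M across 49 lines. Cells were plated 24 h beforehand, with a TCA-fixed time-zero plate, then exposed 48 h at 37 °C, 5% CO2. Cells were fixed with cold TCA, stained with SRB and read at 515 nm. Percent growth was calculated against time-zero and untreated-control absorbances.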

The subject of the next test is HOP-62. Description: Growth inhibition of human HOP62 cells at 10^-5 M after 48 hrs by Sulforhodamine B assay relative to control. Particulars: HOP-62, 48 h, read-out: GI. The gist of the method:
as §1

Another test relates to A549. Description: Growth inhibition of human A549/ATCC cells at 10^-5 M after 48 hrs by Sulforhodamine B assay relative to control. The note with it: A549, 48 h, read-out: GI. An outline of the steps:
as §1

In the next test the test system is MOLT-4. In words: Growth inhibition of human MOLT4 cells at 10^-5 M after 48 hrs by Sulforhodamine B assay relative to control. Particulars: MOLT-4, 48 h, read-out: GI. An outline of the steps:
as §2

The next test concerns CCRF-CEM. In words: Growth inhibition of human CCRF-CEM cells at 10^-5 M after 48 hrs by Sulforhodamine B assay relative to control. The note with it: read-out: GI. An outline of the steps:
as §1

The test system of a further test is BT-549. In words: Growth inhibition of human BT549 cells at 10^-5 M after 48 hrs by Sulforhodamine B assay relative to control. The note with it: BT-549, 48 h, read-out: GI. The gist of the method: as §1
The test system of another test is DU-145. In words: Growth inhibition of human DU145 cells at 10^-5 M after 48 hrs by Sulforhodamine B assay relative to control. Particulars: DU-145, 48 h, read-out: GI. An outline of the steps:
as §1

For another test, the system named is CAKI-1. In words: Growth inhibition of human CAKI-1 cells at 10^-5 M after 48 hrs by Sulforhodamine B assay relative to control. Particulars: CAKI-1, 48 h, read-out: GI. An outline of the steps: as §1
The next test has as its system SK-OV-3. In words: Growth inhibition of human SKOV3 cells at 10^-5 M after 48 hrs by Sulforhodamine B assay relative to control. The note with it: SK-OV-3, 48 h, read-out: GI. An outline of the steps: as §2
The next test has as its system OVCAR-3. Description: Growth inhibition of human OVCAR3 cells at 10^-5 M after 48 hrs by Sulforhodamine B assay relative to control. Particulars: OVCAR-3, 48 h, read-out: GI. An outline of the steps: as §2
For another test, the system named is OVCAR-4. In words: Growth inhibition of human OVCAR4 cells at 10^-5 M after 48 hrs by Sulforhodamine B assay relative to control. The note with it: OVCAR-4, 48 h, read-out: GI. The gist of the method:
as §2

The subject of another test is IGROV-1. In words: Growth inhibition of human IGROV1 cells at 10^-5 M after 48 hrs by Sulforhodamine B assay relative to control. Particulars: IGROV-1, 48 h, read-out: GI. An outline of the steps: as §1
The test system of another test is MDA-MB-435. In words: Growth inhibition of human MDA-MB-435 cells at 10^-5 M after 48 hrs by Sulforhodamine B assay relative to control. Particulars: MDA-MB-435, 48 h, read-out: GI. The gist of the method:
as §1

As to `NNc1nc(-c2ccncc2)nc2sc3c(c12)CCCCCC3`, the inhibition of growth at 10 µM in the test with M14 was -11.9%; with NCI-H322M, 3.42%; in the test with HOP-62 it was 4.03%; in the test with A549 it was -1.81%; with MOLT-4, 9.09%; in the test on CCRF-CEM, 25.9%. The inhibition of growth at 10 µM was 1.1% in the test on BT-549; -30.4% in the test with DU-145; 7.27% in the test with CAKI-1; 9.44% in the test on SK-OV-3; -0.84% in the test on OVCAR-3; 18.7% with OVCAR-4. In addition, the inhibition of growth at 10 µM was -16.5% with IGROV-1 and 1.01% in the test with MDA-MB-435.

For `CN1CCN(c2nc(-c3ccccn3)nc3sc4c(c23)CCCCCC4)CC1`, the inhibition of growth at 10 µM is 6.12% in the test on M14; 1.03% with NCI-H322M; -3.13% in the test with HOP-62; 22.6% with A549; 7.6% in the test with MOLT-4; 5.41% in the test with CCRF-CEM. In addition, the inhibition of growth at 10 µM in the test with BT-549 is 10.3%; in the test with DU-145, -11.6%; in the test with CAKI-1 it was 20%; with SK-OV-3, -3.22%; in the test with OVCAR-3 it was -5.6%; with OVCAR-4 it was 16%. In addition, the inhibition of growth at 10 µM turned out to be 6.64% in the test on IGROV-1 and 4.89% in the test on MDA-MB-435.

Take `c1ccc(N2CCN(c3nc(-c4ccccn4)nc4sc5c(c34)CCCCCC5)CC2)cc1`: the inhibition of growth at 10 µM in the test on M14 was found to be 27.1%; in the test with NCI-H322M, 17.7%; in the test with HOP-62, 36.2%; in the test on A549, 68.2%; with MOLT-4 it was 47.9%; in the test on CCRF-CEM it was 31%. Further, the inhibition of growth at 10 µM with BT-549 stood at 2.77%; in the test with DU-145 it was 21.1%; with CAKI-1 it was 45.9%; in the test with SK-OV-3, 12.6%; in the test on OVCAR-3, 27%; with OVCAR-4, 44%. The inhibition of growth at 10 µM in the test with IGROV-1 came to 62.9%; in the test with MDA-MB-435, 34.2%.

As for `Clc1nc(-c2ccccn2)nc2sc3c(c12)CCCCCC3`, the inhibition of growth at 10 µM in the test on M14 turned out to be 13.2%; with NCI-H322M it was 15.5%; in the test with HOP-62 it was 13.4%; with A549, 0.18%; in the test with MOLT-4, 32.3%; with CCRF-CEM, 27.6%. In addition, the inhibition of growth at 10 µM is 14.9% with BT-549; 77.5% in the test with DU-145; 165% with CAKI-1; -5.16% with SK-OV-3; -7.89% with OVCAR-3; 14.3% in the test on OVCAR-4. The inhibition of growth at 10 µM in the test on IGROV-1 was 10.2%; in the test with MDA-MB-435, 8.64%.

`Clc1nc(-c2ccncc2)nc2sc3c(c12)CCCCCC3`: the inhibition of growth at 10 µM in the test on M14 is -7.52%; with NCI-H322M, 3.46%; in the test with HOP-62 it was -9.05%; in the test with A549 it was -3.56%; in the test with MOLT-4 it was 15.6%; in the test with CCRF-CEM, 23.8%. For the same molecule, the inhibition of growth at 10 µM in the test with BT-549 was -2.76%; in the test on DU-145 it was 8.02%; in the test on CAKI-1, -4.99%; in the test on SK-OV-3, -7.46%; with OVCAR-3, -5.97%; with OVCAR-4, 14.8%. Besides, the values for the inhibition of growth at 10 µM in the test with IGROV-1 and with MDA-MB-435 were 7.04% and 3.14%, respectively.
